Here are results for three compounds from ChEMBL document CHEMBL4145471, “New 1,5 and 2,5-disubstituted tetrazoles-dependent activity towards surface barrier of Candida albicans” (Eur J Med Chem, 2018).

Assay [1] has as its system Candida albicans. Briefly: Antifungal activity against Candida albicans ATCC 90028 assessed as metabolic activity at 10 ug/ml after 48 hrs in presence of 80 ug/ml fluconazol by XTT assay relative to control. Background: Tetrazolium assays rely on reduction of a dye to a coloured formazan, in cell work by metabolically active cells.
The test system of assay [2] is Candida albicans. Briefly: Antifungal activity against Candida albicans ATCC 90028 assessed as inhibition of metabolic activity at 10 ug/ml after 48 hrs in presence of 20 ug/ml fluconazol by XTT assay relative to control. Type of assay: functional. To be noted: values are per cent of control. The method, boiled down: (§1)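 Checkerboard against strain ATCC 90028, inoculum per M27-A3: fluconazole 80-1.25 µg/mL on one axis, tetrazole 80-1.25 µg/mL on the other. Plates at 35°C for 48 h, then XTT metabolic reduction read at 475 nm (660 nm reference). Activity is the drop in mean absorbance against untreated growth control. FICs and their summed FIC index are taken at 50% reduction in metabolic activity.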

In assay [3] the test system is Candida albicans. Briefly: Antifungal activity against Candida albicans ATCC 90028 at 4 ug/ml after 48 hrs relative to control. Type of assay: functional. In short, it runs like this:
(§2)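 Planktonic broth microdilution per M27-A3 in MOPS-buffered RPMI 1640 (pH 7.0), final inoculum 1.8×10^3 cells/mL, compounds 0.0313–16 µg/mL from 1600 µg/mL stocks in ethanol or DMSO. Incubated at 35°C without agitation; OD405 read at 18 and 48 h. % inhibition was derived from test, sterility (no inoculum) and solvent growth-control wells. Amphotericin B at 0.5 µg/mL served as the 100% control.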

Assay [4] relates to Candida albicans. The experiment in a line: Synergistic antifungal activity against Candida albicans ATCC 90028 at 80 ug/ml after 48 hrs in presence of 1.25 ug/ml fluconazol by checkerboard assay relative to control. Type of assay: functional. In short, it runs like this:
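Checkerboard in C. albicans ATCC 90028, inoculum prepared per CLSI M27-A3 in RPMI. Fluconazole serially diluted 80-1.25 µg/mL across the plate against the partner compound at 80-1.25 µg/mL final. Incubated 48 h at 35°C. Metabolic activity read by XTT reduction at 475 nm (660 nm reference), given as % of the untreated growth control.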

In assay [5] the test system is Candida albicans. Briefly: Antifungal activity against Candida albicans ATCC 90028 after 48 hrs by M27-A3 microdilution method. It counts as functional. To be noted: ATCC 90028, 48 h. (In general: In broth dilution the organism is exposed to a series of concentrations in liquid medium.)
For assay [6], the system named is Candida albicans. The experiment in a line: Antifungal activity against Candida albicans ATCC 90028 at 8 ug/ml after 48 hrs relative to control. It counts as functional. In short, it runs like this:
as §2

Assay [7] deals with Candida albicans. The experiment in a line: Antifungal activity against Candida albicans ATCC 90028 assessed as metabolic activity at 40 ug/ml after 48 hrs in presence of 40 ug/ml fluconazol by XTT assay relative to control. To be noted: ATCC 90028, 48 h.
The subject of assay [8] is Candida albicans. Briefly: Antifungal activity against Candida albicans ATCC 90028 at 0.0313 ug/ml after 18 hrs relative to control. Type of assay: functional.
The test system of assay [9] is Candida albicans. The experiment in a line: Antifungal activity against Candida albicans ATCC 90028 at 16 ug/ml after 48 hrs relative to control. It counts as functional. The method, boiled down: as §2
Assay [10] deals with Candida albicans. Briefly: Antifungal activity against Candida albicans ATCC 90028 assessed as metabolic activity at 20 ug/ml after 48 hrs in presence of 10 ug/ml fluconazol by XTT assay relative to control.
The subject of assay [11] is Candida albicans. Briefly: Antifungal activity against Candida albicans ATCC 90028 assessed as metabolic activity at 20 ug/ml after 48 hrs in presence of 2.5 ug/ml fluconazol by XTT assay relative to control.
Assay [12] deals with Candida albicans. Briefly: Synergistic antifungal activity against Candida albicans ATCC 90028 at 2.5 ug/ml after 48 hrs in presence of 2.5 ug/ml fluconazol by checkerboard assay relative to control. Type of assay: functional. To be noted: ATCC 90028, 48 h, read-out: GI. In short, it runs like this: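 Checkerboard microdilution (M27-A3) on C. albicans ATCC 90028 in RPMI 1640: fluconazole (80-1.25 µg/mL) crossed with tetrazole (80-1.25 µg/mL final), incubated at 35°C for 48 h. Growth by OD405 at 18 and 48 h, endpoint taken as 100% inhibition. FIC index = sum of the two agents' FICs; <1 synergism, >1 antagonism.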

Assay [13] relates to Candida albicans. Briefly: Synergistic antifungal activity against Candida albicans ATCC 90028 at 1.25 ug/ml after 48 hrs in presence of 5 ug/ml fluconazol by checkerboard assay relative to control. Type of assay: functional. The method, boiled down: (§3)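 Checkerboard per M27-A3 against ATCC 90028: fluconazole at 80–1.25 µg/mL horizontally and partner compound at 80–1.25 µg/mL vertically, 100 µL yeast inoculum per well, 35°C for 48 h. After 48 h, metabolic activity was measured by XTT reduction at 475 nm (660 nm reference) relative to untreated growth control. FIC index is the sum of the FICs; <1 was defined as synergism and >1 as antagonism.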

Assay [14] relates to Candida albicans. Briefly: Antifungal activity against Candida albicans ATCC 90028 assessed as inhibition of metabolic activity at 5 ug/ml after 48 hrs in presence of 40 ug/ml fluconazol by XTT assay relative to control. To be noted: values are per cent of control. Type of assay: functional. The method, boiled down:
as §1

In assay [15] the test system is Candida albicans. Briefly: Antifungal activity against Candida albicans ATCC 90028 at 0.0625 ug/ml after 48 hrs relative to control. Type of assay: functional. In short, it runs like this: as §2
Assay [16] has as its system Candida albicans. Briefly: Antifungal activity against Candida albicans ATCC 90028 at 0.125 ug/ml after 48 hrs relative to control. It counts as functional. The method, boiled down: as §2
Assay [17] has as its system Candida albicans. The experiment in a line: Antifungal activity against Candida albicans ATCC 90028 assessed as inhibition of metabolic activity at 2.5 ug/ml after 48 hrs in presence of 2.5 ug/ml fluconazol by XTT assay relative to control. It counts as functional. To be noted: ATCC 90028, 48 h, values are per cent of control. The method, boiled down:
(§4)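 C. albicans ATCC 90028 in checkerboard: fluconazole serial dilutions (80-1.25 µg/mL) crossed with tetrazole (80-1.25 µg/mL final), M27-A3 inoculum in RPMI 1640, 35°C for 48 h. Metabolic activity measured by XTT reduction, read at 475 nm (660 nm reference). Activity expressed relative to untreated growth control absorbance.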

Assay [18] concerns Candida albicans. Briefly: Antifungal activity against Candida albicans ATCC 90028 assessed as inhibition of metabolic activity at 2.5 ug/ml after 48 hrs in presence of 10 ug/ml fluconazol by XTT assay relative to control. Type of assay: functional. To be noted: values are per cent of control. The method, boiled down:
as §4

The test system of assay [19] is Candida albicans. The experiment in a line: Antifungal activity against Candida albicans ATCC 90028 assessed as inhibition of metabolic activity at 1.25 ug/ml after 48 hrs in presence of 5 ug/ml fluconazol by XTT assay relative to control. To be noted: values are per cent of control. It counts as functional. In short, it runs like this:
as §1

Assay [20] has as its system Candida albicans. The experiment in a line: Antifungal activity against Candida albicans ATCC 90028 assessed as inhibition of metabolic activity at 2.5 ug/ml after 48 hrs in presence of 1.25 ug/ml fluconazol by XTT assay relative to control. Type of assay: functional. To be noted: values are per cent of control. In short, it runs like this:
as §4

Assay [21] has as its system Candida albicans. The experiment in a line: Synergistic antifungal activity against Candida albicans ATCC 90028 at 10 ug/ml after 48 hrs in presence of 40 ug/ml fluconazol by checkerboard assay relative to control. It counts as functional. In short, it runs like this:
as §3

Assay [22] deals with Candida albicans. Briefly: Synergistic antifungal activity against Candida albicans ATCC 90028 at 10 ug/ml after 48 hrs in presence of 10 ug/ml fluconazol by checkerboard assay relative to control. It counts as functional. To be noted: ATCC 90028, 48 h, read-out: GI. In short, it runs like this: as §3

SMILES strings stand for the structures.

In the case of `Cc1ccc(-c2nnn(CCCN3CCOCC3)n2)cc1`, the Metabolic activity turned out to be 89.3% in the assay with Candida albicans [1], 46.94% in the assay with Candida albicans [10] and 71.88% with Candida albicans [11]. For the same compound, the residual activity (commonly the activity still measured, relative to the control) with Candida albicans [2] worked out at 93.01%; in the assay on Candida albicans [14] it was 100%; in the assay on Candida albicans [18], 85.87%; with Candida albicans [19], 100%; with Candida albicans [20], 100%. Further, the Activity in the assay with Candida albicans [3] came to 99.45%; in the assay on Candida albicans [6], 99.39%; in the assay with Candida albicans [8] it was 99.87%; in the assay with Candida albicans [9], 99.44%; in the assay with Candida albicans [15] it was 99.03%; with Candida albicans [16] it was 98.96%. Moreover, the “growth inhibition (GI)” value was 98.77% in the assay on Candida albicans [4], 99.86% with Candida albicans [13] and 98.78% in the assay with Candida albicans [21]. Also, the MIC (commonly the smallest concentration in the dilution series that meets the test's criterion for growth inhibition) against Candida albicans [5] was over 16 µg/mL. Further, the Metabolic activity at 40 µg/mL with Candida albicans [7] is 95.3%. Further, the inhibition of growth at 2.5 µg/mL in the assay on Candida albicans [12] came out at 98.5%. In addition, the residual activity at 2.5 µg/mL in the assay on Candida albicans [17] came out at 100%. For the same compound, the inhibition of growth at 10 µg/mL in the assay with Candida albicans [22] amounted to 99%.
Consider `ClCCCn1nnnc1-c1ccccc1Cl`, for which the Metabolic activity amounted to 80.34% in the assay with Candida albicans [1], 68.01% with Candida albicans [10] and 81.5% with Candida albicans [11]. Besides, the residual activity is reported as 87.4% in the assay on Candida albicans [2]; 86.34% in the assay with Candida albicans [14]; 64.55% with Candida albicans [18]; 100% in the assay on Candida albicans [19]; 0% in the assay with Candida albicans [20]. Besides, the Activity with Candida albicans [3] is reported as 99.41%; in the assay on Candida albicans [6], 99.06%; in the assay with Candida albicans [8] it was 99.51%; in the assay with Candida albicans [9] it was 99.39%; in the assay with Candida albicans [15], 99.34%; with Candida albicans [16], 99.43%. In addition, the “growth inhibition (GI)” value with Candida albicans [4] was determined as 100%; with Candida albicans [13], 98.74%; in the assay on Candida albicans [21], 99.29%. Further, the MIC against Candida albicans [5] is over 16 µg/mL. For the same compound, the Metabolic activity at 40 µg/mL with Candida albicans [7] was found to be 100%. For the same compound, the inhibition of growth at 2.5 µg/mL with Candida albicans [12] turned out to be 99.4%. Besides, in the assay on Candida albicans [17], the residual activity at 2.5 µg/mL stood at 75.8%. In addition, the inhibition of growth at 10 µg/mL with Candida albicans [22] turned out to be 99.7%.
Consider `CCOC(=O)CCn1nnc(-c2ccccc2)n1`, for which the Metabolic activity in the assay with Candida albicans [1] worked out at 77.26%; in the assay on Candida albicans [10], 59.93%; in the assay with Candida albicans [11], 80.61%. In addition, the residual activity in the assay with Candida albicans [2] is 70.81%; in the assay with Candida albicans [14], 94.92%; in the assay on Candida albicans [18] it was 71.01%; in the assay with Candida albicans [19], 100%; in the assay on Candida albicans [20], 90.2%. Besides, the Activity in the assay with Candida albicans [3] is on record as 99.68%; with Candida albicans [6] it was 98.86%; with Candida albicans [8] it was 99.34%; with Candida albicans [9], 99.65%; in the assay on Candida albicans [15], 99.12%; in the assay on Candida albicans [16] it was 99.18%. For the same compound, the “growth inhibition (GI)” value was 99.97% in the assay with Candida albicans [4], 98.99% in the assay with Candida albicans [13] and 99.34% with Candida albicans [21]. For the same compound, the MIC against Candida albicans [5] was over 16 µg/mL. Further, the Metabolic activity at 40 µg/mL with Candida albicans [7] is 100%. For the same compound, in the assay on Candida albicans [12], the inhibition of growth at 2.5 µg/mL worked out at 99.8%. Moreover, in the assay with Candida albicans [17], the residual activity at 2.5 µg/mL was determined as 82.6%. In addition, the inhibition of growth at 10 µg/mL in the assay on Candida albicans [22] was 99.4%.
